Data set [1] concerns RAW264.7. The data set is described as follows: Cytotoxicity against mouse RAW264.7 cells assessed as reduction in cell viability at 1 uM measured after 20 hrs by MTS assay. In kind it is toxicity, cell-based. Particulars: raw264.7, 20 h. In short, it runs like this:
(§1)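 MTS viability assay. RAW 264.7 cells seeded at 25,000 cells/cm2; HBE and hASM cells at 70% confluency and serum-starved for 24 h. Exposure for 20 h with LPS/IFNγ stimulation. MTS reagent added for 1 h at 37 °C in the dark, absorbance read at 490 nm. LPS/IFNγ-stimulated cells without inhibitor set at 100%.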
Background: Tetrazolium dyes change colour on reduction, which living cells bring about.

A further data set relates to HASMC. As to the kind of experiment: Cytotoxicity against HASMC cells assessed as reduction in cell viability at 2 uM measured after 20 hrs by MTS assay. In kind it is toxicity, cell-based. Particulars: human. In short, it runs like this: as §1
The subject of data set [2] is RAW264.7. The data set is described as follows: Antiinflammatory activity in mouse RAW264.7 cells assessed as effect on LPS/IFNgamma-induced IL-10 gene expression at 1 uM preincubated for 20 hrs followed by LPS/IFNgamma stimulation and measured after 4 hrs by RT-qPCR analysis. The data set is classed as functional, cell-based. Particulars: time 24.0 hrs. An outline of the steps: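 RAW 264.7 macrophages in DMEM/10% FBS received 1 μM RGFP966 for 20 h, with LPS/IFNγ for the last 4 h. Washed with cold DPBS, total RNA isolated, integrity checked by 28S/18S. RT-qPCR by comparative Ct (2−ΔΔCt), fold change versus LPS/IFNγ control. Mean ± SD of 3–5 independent experiments.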
(In general: In qPCR the cycle at which signal appears reflects the starting amount.)

The next data set relates to HBE. As to the kind of experiment: Antiinflammatory activity in HBE cells assessed as effect on LPS/IFNgamma-induced iNOS gene expression at 2 uM […] by RT-qPCR analysis. The data set is classed as functional, cell-based. Particulars: Homo sapiens. In short, it runs like this: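 HBE cells (passage 73–103) or immortalized hASM cells (2–3 donors, passage 27–35), serum-starved. Then 2 μM RGFP966 for 20 h, with LPS/IFNγ for the last 4 h. Total RNA isolated; RT-qPCR by 2−ΔΔCt, fold change versus LPS/IFNγ control. Mean ± SD of 3–5 independent experiments.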

Data set [3] is described as follows: Toxicity in C57bl/6 mouse precision-cut lung slices assessed as effect on tissue viability up to 10 uM measured after 20 hrs by LDH release assay. In kind it is tissue-based. An outline of the steps: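 PCLS (250 μm) from male C57bl/6 mice, agarose-filled lungs, washed four times, 3 slices/well at 37 °C 5% CO2; inhibitor at 1 and 10 μM for 20 h. LDH in medium measured on automatic analyzer, expressed relative to maximal release from 3 slices lysed with 1% Triton X-100 (30 min, 37 °C).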

Data set [4] deals with Lung. As to the kind of experiment: Antiinflammatory activity in C57bl/6 mouse precision-cut lung slices assessed as upregulation of LPS/IFNgamma-induced IL-10 gene expression at 1 to 10 uM preincubated for 20 hrs followed by LPS/IFNgamma stimulation and measured after 4 hrs by RT-qPCR analysis relative to control. In kind it is functional. Particulars: dose 1-10 µM; time 24 hrs. An outline of the steps:
(§2)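 PCLS, 250 μm thick, cut from agarose-filled lungs of male C57bl/6 mice (24–28 g, 8–10 weeks). Three slices per well at 37 °C, 5% CO2. Slices received RGFP966 at 1 and 10 μM final for 20 h, with 10 ng/ml LPS and 10 ng/ml IFNγ stimulation. RNA isolated; RT-qPCR fold change versus LPS/IFNγ control by 2−ΔΔCt. Mean ± SD, n = 3–5.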

For data set [5], the system named is Lung. The data set is described as follows: Antiinflammatory activity in C57bl/6 mouse precision-cut lung slices assessed as down regulation of LPS/IFNgamma-induced iNOS gene expression at 1 to 10 uM preincubated for 20 hrs followed by LPS/IFNgamma stimulation and measured after 4 hrs by RT-qPCR analysis. Particulars: dose 1-10 µM, time 24.0 hrs. In kind it is functional, tissue-based. An outline of the steps:
as §2

In data set [6] the target is T1, Histone deacetylase 3 (Mus musculus) (UniProt O88895).
T1 sequence (whole entry): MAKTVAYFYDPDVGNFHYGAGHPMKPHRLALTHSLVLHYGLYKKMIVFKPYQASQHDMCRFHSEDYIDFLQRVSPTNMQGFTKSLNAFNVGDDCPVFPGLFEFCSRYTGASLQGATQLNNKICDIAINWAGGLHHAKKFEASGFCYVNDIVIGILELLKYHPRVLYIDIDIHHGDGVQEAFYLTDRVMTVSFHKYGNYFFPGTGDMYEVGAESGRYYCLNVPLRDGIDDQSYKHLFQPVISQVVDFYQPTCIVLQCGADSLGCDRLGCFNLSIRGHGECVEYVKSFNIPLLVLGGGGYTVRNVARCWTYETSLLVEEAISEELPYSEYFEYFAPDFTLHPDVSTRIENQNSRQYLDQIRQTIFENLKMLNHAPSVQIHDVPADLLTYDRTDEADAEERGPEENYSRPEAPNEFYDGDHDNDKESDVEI
The data set is described as follows: Inhibition of HDAC3 in mouse RAW264.7 cells assessed as effect on histone H3 acetylation measured after 20 hrs by Western blot analysis. In kind it is cell-based. In short, it runs like this: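 Histones extracted from RAW 264.7 cells after 20 h inhibitor treatment, protein quantified by micro BCA (BSA standard), and H3 and H4 acetylation assessed by Western blot versus vehicle-treated cells.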

Data set [7] has as its target T1, Histone deacetylase 3 (Mus musculus). The data set is described as follows: Inhibition of HDAC3 in mouse RAW264.7 cells assessed as effect on histone H4 peptide (GKGGKGLGKGGAKR) acetylation measured after 20 hrs by LC-MS/MS analysis. The data set is classed as cell-based. An outline of the steps:
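Histones from RAW 264.7 (20 h treatment) run on 15% SDS-PAGE (7 μg), Coomassie-stained H3/H4 bands excised, destained, and chemically acetylated with acetic anhydride-d6 in 1 M ammonium bicarbonate; endogenous lysine acetylation ratio derived by mass spectrometry from deuterated versus non-deuterated acetyl mass difference.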

The target is the same in data set [8]. The data set is described as follows: Inhibition of HDAC3 in mouse RAW264.7 cells assessed as effect on LPS/IFNgamma-induced NF-kappaB p65 nuclear translocation preincubated for 20 hrs followed by LPS/IFNgamma stimulation and measured after 1 hr by immunofluorescence microscopy. The data set is classed as cell-based. An outline of the steps:
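RAW 264.7 seeded at 20,000 cells/cm2, 1 μM inhibitor 20 h then 1 h LPS/IFNγ; fixed 4% formaldehyde, permeabilized 0.25% Triton X-100, blocked 5% BSA; rabbit anti-p65 (1:250, 2 h 4 °C) with AlexaFluor488 secondary, Hoechst nuclei; confocal imaging at identical settings; 3 independent experiments.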

Data set [9] relates to Lung. The data set is described as follows: Antiinflammatory activity in C57bl/6 mouse precision-cut lung slices assessed as effect on LPS/IFNgamma-induced HDAC2 gene expression at 1 to 10 uM preincubated for 20 hrs followed by LPS/IFNgamma stimulation and measured after 4 hrs by RT-qPCR analysis. In kind it is functional, tissue-based. Particulars: dose 1-10 µM, time 24.0 hrs.

The test system of data set [10] is RAW264.7. The data set is described as follows: Effect on HDAC3-NFkappaB p65 protein-protein interaction in LPS/IFNgamma-stimulated mouse RAW264.7 cells at 1 uM preincubated for 20 hrs followed by LPS/IFNgamma stimulation and measured after 1 hr by immunoprecipitation analysis. In kind it is cell-based. An outline of the steps: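 RAW 264.7 cells treated for 20 h, then LPS/IFNγ-stimulated. Lysates rotated 4 h at 4 °C and cleared. NF-κB p65 immunoprecipitated with mouse monoclonal antibody overnight at 4 °C, then Protein A/G agarose for 6 h at 4 °C, followed by washes. Immunoblot for HDAC 3, densitometry normalized to NF-κB p65. Mean ± SD of 3 experiments.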

The source made the active and inactive calls. No cut-off for these calls is given here.

For `Nc1cc(F)ccc1NC(=O)/C=C/c1cnn(C/C=C/c2ccccc2)c1`, the Activity result (in the data set with RAW264.7 [1]; in the data set with HASMC; in data set [3]) was “Non-Toxic” each time. The result with RAW264.7 [2], in the data set with HBE, with Lung [9] and in the data set with RAW264.7 [10] was inactive. The “fold change (FC)” value in the data set with Lung [4] was 2. Besides, the result in the data set on Lung [5] was Active. In addition, the inhibition result in data set [6], in data set [7] and in data set [8] was “inactive” each time.

For the origin of these results see ChEMBL document CHEMBL5653624 (Biochem Pharmacol, 2016).
